Experimental data taken from ChEMBL document CHEMBL1123883, “Structure-activity relationships in the 2-arylcarbapenem series: synthesis of 1-methyl-2-arylcarbapenems” (1987).
Converted amounts (≈) assume the structure as drawn.

Key:
Enterobacter = assay: Antibiotic activity was determined against Enterobacter species (6); format: functional
Summary of the method: (§1)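 Inhibitory concentrations against the strains of each species were expressed as a ratio to the inhibitory concentration of thienamycin, the reference carbapenem, in the same strains.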

Pseudomonas aeruginosa = assay: Antibiotic activity was determined against Pseudomonas aeruginosa (5); format: functional; summary of the method: as §1
Klebsiella sp. = assay: Antibiotic activity was determined against Klebsiella species (5); format: functional; summary of the method: as §1
Proteus = assay: Antibiotic activity was determined against Proteus species (5); format: functional, Proteus sp.; summary of the method: as §1
Serratia = assay: Antibiotic activity was determined against Serratia species (2); format: functional; summary of the method: as §1
Enterococcus = assay: Antibiotic activity was determined against Enterococcus (3); format: functional; summary of the method: as §1
Staphylococcus aureus = assay: Antibiotic activity was determined against Staphylococcus aureus (5); format: functional; summary of the method: as §1
Escherichia coli = assay: Antibiotic activity was determined against Escherichia coli(5); format: functional; summary of the method: as §1
[1] = molecular target: T1, Dipeptidase 1 (Homo sapiens) (UniProt P16444); assay: Susceptibility to mammalian dehydropeptidase DHP-1 relative to thienamycin
T1 sequence (whole entry): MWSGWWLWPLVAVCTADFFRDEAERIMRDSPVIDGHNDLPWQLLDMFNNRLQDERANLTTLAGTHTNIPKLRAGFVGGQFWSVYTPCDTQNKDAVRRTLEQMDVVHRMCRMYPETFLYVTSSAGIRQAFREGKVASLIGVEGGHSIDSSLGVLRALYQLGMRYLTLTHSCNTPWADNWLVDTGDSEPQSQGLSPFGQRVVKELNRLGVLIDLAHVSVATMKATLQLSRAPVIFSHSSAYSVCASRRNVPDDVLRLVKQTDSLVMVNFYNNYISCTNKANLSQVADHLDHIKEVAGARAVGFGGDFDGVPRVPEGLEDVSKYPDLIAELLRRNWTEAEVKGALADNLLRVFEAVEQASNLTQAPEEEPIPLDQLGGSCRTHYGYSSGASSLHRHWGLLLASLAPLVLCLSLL

MIC (Enterobacter) [µg/mL] | MIC (Pseudomonas aeruginosa) [µg/mL] | MIC (Klebsiella sp.) [µg/mL] | MIC (Proteus) [µg/mL] | MIC (Serratia) [µg/mL] | MIC (Enterococcus) [µg/mL] | MIC (Staphylococcus aureus) [µg/mL] | MIC (Escherichia coli) [µg/mL] | Relative susceptibility [1] | SMILES
11 (≈ 36.4 µM) | 0.3 (≈ 0.992 µM) | 3.2 (≈ 10.6 µM) | 6.5 (≈ 21.5 µM) | 5.3 (≈ 17.5 µM) | 9.2 (≈ 30.4 µM) | 1.5 (≈ 4.96 µM) | 3.5 (≈ 11.6 µM) |  | CC(O)[C@H]1C(=O)N2C(C(=O)O)=C(c3ccc(CN)cc3)C[C@H]12 (stereo not given in full)
5.7 (≈ 18.8 µM) | 0.2 (≈ 0.659 µM) | 3 (≈ 9.89 µM) | 3.2 (≈ 10.5 µM) | 5.3 (≈ 17.5 µM) | 8 (≈ 26.4 µM) | 1.9 (≈ 6.26 µM) | 3 (≈ 9.89 µM) | 0.1 | C[C@@H](O)[C@H]1C(=O)N2C(C(=O)O)=C(c3ccc(CN)nc3)C[C@H]12
2.5 (≈ 7.9 µM) | 0.13 (≈ 0.411 µM) | 1.7 (≈ 5.37 µM) | 2 (≈ 6.32 µM) | 6.5 (≈ 20.5 µM) | 3 (≈ 9.48 µM) | 0.4 (≈ 1.26 µM) | 1.6 (≈ 5.06 µM) | 0.07 | C[C@@H](O)[C@H]1C(=O)N2C(C(=O)O)=C(c3ccc(CN)cc3)[C@H](C)[C@H]12
1.1 | 0.02 | 0.7 | 5.3 | 1.2 | 1.4 | 0.2 | 0.9 | 0.22 | C[C@@H](O)[C@H]1C(=O)N2C(C(=O)[O-])=C(c3ccc(CO)cc3)[C@H](C)[C@H]12.[K+]
4.6 | 0.03 | 1.4 | 10 | 10 | 5.7 | 0.5 | 2.5 | 0.2 | C[C@@H](O)[C@H]1C(=O)N2C(C(=O)[O-])=C(c3ccccc3)C[C@H]12.[K+]
20 | 0.05 | 7 | 17 | 28 | 6 | 1.5 | 9 | 0.4 | C[C@@H](O)[C@H]1C(=O)N2C(C(=O)[O-])=C(c3cccnc3)C[C@H]12.[K+]
5 | 0.03 | 2.5 | 2.5 | 22 | 0.15 | 0.15 | 3.5 | 0.1 | C[C@@H]1C(c2cccnc2)=C(C(=O)[O-])N2C(=O)[C@H]([C@@H](C)O)[C@@H]12.[K+]
4 | 0.02 | 2.3 | 15 | 7 | 5 | 1 | 2 | 0.28 | C[C@@H](O)[C@H]1C(=O)N2C(C(=O)[O-])=C(c3ccc(CO)cc3)C[C@H]12.[K+]
0.02 (≈ 0.0869 µM) | 0.1 (≈ 0.434 µM) | 0.02 (≈ 0.0869 µM) | 0.03 (≈ 0.13 µM) | 0.01 (≈ 0.0434 µM) | 0.15 (≈ 0.652 µM) | 0.002 (≈ 0.00869 µM) | 0.01 (≈ 0.0434 µM) | 0.3 | O=C(O)C1=C(c2cccnc2)CC2CC(=O)N12 (stereo not given)
 |  |  |  |  |  |  |  | 0.02 | C[C@H](O)[C@H]1C(=O)N2C(C(=O)O)=C(c3ccc(CN)cc3)C[C@H]12
0.3 | 0.02 | 0.3 | 3.5 | 1 | 2 | 0.2 | 0.5 | 0.25 | C[C@@H](O)[C@H]1C(=O)N2C(C(=O)[O-])=C(c3ccccc3)[C@H](C)[C@H]12.[K+]
3.5 (≈ 11 µM) | 0.08 (≈ 0.252 µM) | 2.8 (≈ 8.82 µM) | 2.5 (≈ 7.88 µM) | 3.2 (≈ 10.1 µM) | 2.8 (≈ 8.82 µM) | 0.5 (≈ 1.58 µM) | 1.5 (≈ 4.73 µM) | 0.16 | C[C@@H](O)[C@H]1C(=O)N2C(C(=O)O)=C(c3ccc(CN)nc3)[C@H](C)[C@H]12
1.4 (≈ 5.14 µM) | 5.8 (≈ 21.3 µM) | 1.3 (≈ 4.77 µM) | 7.5 (≈ 27.5 µM) | 2.5 (≈ 9.18 µM) | 5 (≈ 18.4 µM) | 0.04 (≈ 0.147 µM) | 0.3 (≈ 1.1 µM) | 1 | C[C@@H](O)[C@H]1C(=O)N2C(C(=O)O)=C(SCCN)C[C@H]12 [THIENAMYCIN]
13 | 0.05 | 7 | 7 | 13 | 2.5 | 1 | 12 | 0.7 | C[C@@H](O)[C@H]1C(=O)N2C(C(=O)[O-])=C(c3cccnc3)[C@H](C)[C@H]12.[K+]
0.2 (≈ 0.872 µM) | 0.03 (≈ 0.131 µM) | 0.04 (≈ 0.174 µM) | 0.03 (≈ 0.131 µM) | 0.01 (≈ 0.0436 µM) | 1 (≈ 4.36 µM) | 0.02 (≈ 0.0872 µM) | 0.1 (≈ 0.436 µM) | 0.35 | O=C(O)C1=C(c2ccccc2)CC2CC(=O)N12 (stereo not given)
1.7 | 0.06 | 0.7 | 8 | 2.3 | 7.5 | 0.4 | 2.8 | 0.2 | C[C@@H](O)[C@H]1C(=O)N2C(C(=O)[O-])=C(c3ccc(O)cc3)C[C@H]12.[K+]
